Data taken from PMC4238591 (Analytical Chemistry, 2014).
Where “and” joins values, the source holds several entries; their conditions need not be identical. Equal values may be shown once. Read-outs that look alike come from different tables or passages of the source.

Assays:
[1] = SPR, 120–240 nM CTB, cited from earlier work
[2] = fluorescence; 1 mol % GM1; Hill–Waud model; cited from earlier work
[3] = format: binding, Ovine
[4] = SHG isotherm of nonspecific binding of CTB to pure DOPC bilayer; settings: entire CTB concentration range examined (0.22 to 13 nM)
[5] = tested on: N-acetylgalactose receptors on Chinese hamster ovarian (CHO) cells; settings: lectin iodination, PnA 10–60 μM, at least 1 h incubation; cited from earlier work
[6] = cited from earlier work
[7] = SHCS of nonspecific binding of PnA to pure DOPC bilayer; settings: 0.43, 3 and 12 μM PnA, pure DOPC bilayer without GM1
Outline: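 Data were recorded after steady-state equilibrium on each laser pulse (20 Hz, 50 ms step). For each protein concentration, 20 sets of 5000 points each (1.4 h) were taken. Each set's FFT was multiplied by its complex conjugate, the sets were averaged, and the result was inverse-transformed to give the autocorrelation. Time-zero points were normalized to matching specific-binding data (5 mol % GM1 in DOPC).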

[8] = SHCS of PnA binding to 5 mol % GM1-doped DOPC lipid bilayer; set-up: species or system Ovine; settings: for equilibrium binding affinity Ka: eq 2
[9] = [PnA] 0.43 μM, 5 mol % GM1, SHCS
[10] = [PnA] 3.0 μM, 5 mol % GM1, SHCS
[11] = [PnA] 12.2 μM, 5 mol % GM1, SHCS

In the case of CTB, the kon ([1]; 5 mol % GM1-doped lipid bilayer) is listed as 1.27 × 10^6 M^–1·s^–1, the Kd ([1]; steady-state equilibrium) is listed as 4.61 pM and the Ka [2] is listed as “(3.2 ± 0.7) × 10^9 M ^–1”. For the same molecule, the Kd [2] was 310 pM, the “n (Hill coefficient)” value [2] was 1.9 and the koff [3] was 3.6 ± 0.5 ×10^–5 s^–1 and 3.2 ± 0.4 ×10^–5 s^–1 and 2.5 ± 0.2 ×10^–5 s^–1. For the same molecule, the nonspecific binding [4] was “negligible nonspecific binding”.

B1: PnA: Peanut (Arachis hypogaea) agglutinin, tetrameric lectin that binds specifically to terminal D-galactosyl groups; from Sigma-Aldrich (protein, UniProt P02872 24-273, looked up)
Galactose-binding lectin: AETVSFNFNSFSEGNPAINFQGDVTVLSNGNIQLTNLNKVNSVGRVLYAMPVRIWSSATGNVASFLTSFSFEMKDIKDYDPADGIIFFIAPEDTQIPAGSIGGGTLGVSDTKGAGHFVGVEFDTYSNSEYNDPPTDHVGIDVNSVDSVKTVPWNSVSGAVVKVTVIYDSSTKTLSVAVTNDNGDITTIAQVVDLKAKLPERVKFGFSASGSLGGRQIHLIRSWSFTSTLITTTRRSIDNNEKKIMNMASA
In the case of B1, the Ka [5] is given as “(4.5 ± 1) × 10^6 M^–1”, the pI [6] is given as roughly 6 and the nonspecific binding [7] is given as “negligible nonspecific binding”. For the same molecule, the adsorption rate ([8]; 0.43 μM PnA, 5 mol % GM1, SHCS) was “(3.7 ± 0.3) × 10^6 M^–1·s^–1”, the desorption rate ([8]; 0.43 μM PnA, 5 mol % GM1, SHCS) was “(1.0 ± 0.2) × 10^–3 s^–1” and the “equilibrium binding affinity Ka” value ([8]; 0.43 μM PnA, SHCS) was “(3.7 ± 0.8) × 10^9 M^–1”. For the same molecule, the adsorption rate ([8]; 3 μM PnA, 5 mol % GM1, SHCS) was “(3.9 ± 0.3) × 10^5 M^–1·s^–1”, the desorption rate ([8]; 3 μM PnA, 5 mol % GM1, SHCS) was “(2.2 ± 0.2) × 10^–3 s^–1” and the “equilibrium binding affinity Ka” value ([8]; 3 μM PnA, SHCS) was “(1.7 ± 0.2) × 10^8 M^–1”. The adsorption rate ([8]; 12 μM PnA, 5 mol % GM1, SHCS) was “(1.1 ± 0.1) × 10^5 M^–1·s^–1”, the desorption rate ([8]; 12 μM PnA, 5 mol % GM1, SHCS) was “(2.7 ± 0.2) × 10^–3 s^–1” and the “equilibrium binding affinity Ka” value ([8]; 12 μM PnA, SHCS) was “(4.1 ± 0.5) × 10^7 M^–1”. The Ka ([8]; 60 μM PnA, 5 mol % GM1, SHCS) was “(8.4 ± 1.4) × 10^6 M^–1”, the adsorption rate ([8]; 60 μM PnA, 5 mol % GM1, SHCS) was “(3.1 ± 0.3) × 10^4 M^–1·s^–1” and the desorption rate ([8]; 60 μM PnA, 5 mol % GM1, SHCS) was “(3.7 ± 0.5) × 10^–3 s^–1”. The koff [8, 9] was 1.0 ± 0.2 ×10^–3 s^–1, the kon [8, 9] was 37 ± 3 ×10^5 M^–1·s^–1 and the Ka ([8]; [PnA] 0.43 μM, calculated by eq 2) was 37 ± 8 ×10^8 M^–1. The koff [8, 10] was 2.2 ± 0.2 ×10^–3 s^–1, the kon [8, 10] was 3.9 ± 0.3 ×10^5 M^–1·s^–1 and the Ka ([8]; [PnA] 3.0 μM, calculated by eq 2) was 1.7 ± 0.2 ×10^8 M^–1. For the same molecule, the koff [8, 11] was 2.7 ± 0.2 ×10^–3 s^–1, the kon [8, 11] was 1.1 ± 0.1 ×10^5 M^–1·s^–1 and the Ka ([8]; [PnA] 12.2 μM, calculated by eq 2) was 0.41 ± 0.05 ×10^8 M^–1.
